Screening data: PubChem, several laboratories
UBC13 polyUb = human UBC13 polyubiquitination inhibition; UBC13 polyubiquitin chain formation, TR-FRET; inhibition, % at 20 µM; hit rate 0.47% among 330,000; AID 485273; in the data active = inhibition above about 45%, passing the limit was not always enough
Apaf1 inhib = blocks human Apaf-1 apoptosome activity. O14727. reconstituted apoptosome caspase-3 activity, DEVD-Rh110 fluorescence. inhibition, % at 20 µM. hit rate 0.71% among 330,000. AID 489030; active = inhibition of at least 40% at 20 µM;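 also: plate controls were DMSO wells for no effect and DEVD-CHO caspase inhibitor wells for full effect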
Target sequence (O14727 whole entry, looked up): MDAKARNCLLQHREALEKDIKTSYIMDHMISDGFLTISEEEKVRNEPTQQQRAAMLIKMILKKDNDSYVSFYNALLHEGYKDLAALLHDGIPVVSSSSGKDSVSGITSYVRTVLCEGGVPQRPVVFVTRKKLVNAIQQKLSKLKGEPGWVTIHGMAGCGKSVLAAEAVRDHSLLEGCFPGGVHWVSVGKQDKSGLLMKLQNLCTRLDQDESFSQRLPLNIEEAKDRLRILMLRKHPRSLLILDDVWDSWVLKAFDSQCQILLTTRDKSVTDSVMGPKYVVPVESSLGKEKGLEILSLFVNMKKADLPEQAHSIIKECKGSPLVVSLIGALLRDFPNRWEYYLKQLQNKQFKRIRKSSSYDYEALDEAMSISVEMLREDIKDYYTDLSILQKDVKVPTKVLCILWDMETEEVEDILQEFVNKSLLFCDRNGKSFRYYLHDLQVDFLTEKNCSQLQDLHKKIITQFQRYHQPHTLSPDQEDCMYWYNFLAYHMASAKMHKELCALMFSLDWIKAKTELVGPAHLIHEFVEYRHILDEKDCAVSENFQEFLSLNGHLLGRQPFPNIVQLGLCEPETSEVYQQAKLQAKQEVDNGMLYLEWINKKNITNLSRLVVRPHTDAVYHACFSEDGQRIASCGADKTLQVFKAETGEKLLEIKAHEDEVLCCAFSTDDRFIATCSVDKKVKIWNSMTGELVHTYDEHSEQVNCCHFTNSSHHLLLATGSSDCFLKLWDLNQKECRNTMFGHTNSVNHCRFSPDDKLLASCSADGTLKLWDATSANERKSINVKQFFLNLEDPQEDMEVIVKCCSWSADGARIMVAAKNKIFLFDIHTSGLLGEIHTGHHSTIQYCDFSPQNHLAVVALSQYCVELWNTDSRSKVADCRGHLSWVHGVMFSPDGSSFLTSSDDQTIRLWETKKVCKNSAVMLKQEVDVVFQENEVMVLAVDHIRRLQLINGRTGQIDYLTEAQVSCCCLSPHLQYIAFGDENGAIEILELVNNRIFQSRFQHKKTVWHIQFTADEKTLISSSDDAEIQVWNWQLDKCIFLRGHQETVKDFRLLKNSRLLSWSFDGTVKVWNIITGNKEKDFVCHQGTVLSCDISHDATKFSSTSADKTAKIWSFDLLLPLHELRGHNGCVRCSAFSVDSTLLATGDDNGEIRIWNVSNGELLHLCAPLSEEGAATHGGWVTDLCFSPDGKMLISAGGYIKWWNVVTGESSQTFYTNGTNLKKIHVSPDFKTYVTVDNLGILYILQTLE
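Assay system – apoptosome proteins · Medium – Hepes buffer, pH 7.5 · Also added – cytochrome c with DEVD-Rh110 · Timing – 30 min compound preincubation, 50 min activation, room temperature · Detection – Rh110 fluorescence, excitation 480 nm, emission 540 nm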
MEKK2mut PB1 HTS = signal of MEK5 binding to mutant human MEKK2 PB1 domain. AID 1530. bead flow cytometry, Alexa488-MEK5 binding to MEKK2 mutant. percent response, % at 10 µM. hit rate 0.35% among 290,000; in the data active = percent response above about 24%, passing the limit was not always enough
MEKK3 PB1 HTS = raises or lowers MEK5 binding to the human MEKK3 PB1 domain; Q99759; bead-based flow cytometry, Alexa488-MEK5 binding to MEKK3; actives lie on both sides; 0 = blocked by unlabeled MEK5, 100 = vehicle; binding response (% of control), % at 10 µM; hit rate 1.4% among 290,000; AID 1529;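 active = binding response more than 3 SD above or below the average of its plate-row segment, actives on both sides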;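 also: Alexa488 bead fluorescence after subtracting the streptavidin-only scavenger bead signal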
MEKK2 WT-MEK5 = raises or lowers MEK5 binding to wildtype human MEKK2 PB1 domain; Q9Y2U5; bead flow cytometry, Alexa488-MEK5 binding to MEKK2 WT; actives lie on both sides; binding response (% of control), % at 10 µM; hit rate 1.1% among 290,000; in the data active = binding response below about 67% or above about 130%
Starred values were filed as active, the others as inactive; nt = no result given; + = active, no number; [ ] = dose if it differs, or a comment. Shown are actives, neighbours in structure and some others; about 2.9% of the full set was active somewhere.

SMILES	UBC13 polyUb	Apaf1 inhib	MEKK2mut PB1 HTS	MEKK3 PB1 HTS	MEKK2 WT-MEK5
CCC(C)Nc1nc(-c2c[nH]c3ccccc23)cs1 (stereo not given)	-20	30	8	78*[inhibitor]	-19*
Cc1ccc(F)c(NC(=S)Nc2cccc3ccccc23)c1	-30	78*	5	100	98
Fc1ccc(-c2[nH]ncc2CN(CC2CCC2)CC2CCCO2)c(F)c1 (stereo not given)	-13	0	-9	94	86
COc1ccc(NC(=S)Nc2cccc3ccccc23)cc1OC	-42	83*	4	100	105
O=[N+]([O-])c1ccc(N/N=C/c2sc(N3CCOCC3)nc2-c2ccccc2)c(S(=O)(=O)Nc2ccccc2Cl)c1	nt	nt	63*	91	nt
CCN(CC)CCNC(=O)COc1ccc(OC)cc1	8	-6	-8	94	94
C#CCOCCOCCOCCNc1nc(N2CCN(C(=O)CCCCCCCCCCNC(=O)[C@H]([C@@H](C)CC)n3cc(CCCCN=C(N)N)nn3)CC2)nc(N2CCN(C(=O)CCCCCCCCCCNC(=O)[C@H](CCCCN)n3cc(C[C@@H](C)CC)nn3)CC2)n1	122*	55*	nt	nt	nt
Cc1ccc(NC2=CC(=O)C(=O)c3ccccc32)c(C)c1	-172	87*	nt	nt	nt
CCOCCn1c(CN2CCN(C)CC2)nc2c1c(=O)n(C)c(=O)n2C	0	-5	5	46*[inhibitor]	42*[inhibitor]
C#CCOCCOCCOCCNc1nc(N2CCN(C(=O)[C@H](Cc3cc4ccccc4[nH]3)n3cc([C@@H](N)Cc4ccc(O)cc4)nn3)CC2)nc(N2CCN(C(=O)[C@H](Cc3cc4ccccc4[nH]3)n3cc([C@@H](N)CC(C)C)nn3)CC2)n1	nt	nt	54*	98	201*
Cc1cc(C)n(CCc2nc(-c3ccc(F)cc3)cs2)n1	7	8	2	106	104
C#CCOCCOCCOCCNc1nc(N2CCN(C(=O)C(Cc3cc4ccccc4[nH]3)n3cc(C(N)Cc4ccc(O)cc4)nn3)CC2)nc(N2CCN(C(=O)C(Cc3cc4ccccc4[nH]3)n3cc(C(N)Cc4ccc(O)cc4)nn3)CC2)n1 (stereo not given)	nt	nt	179*	98	298*
CCN(CC)S(=O)(=O)c1ccc2[nH]c(=O)cc(C(=O)Nc3ccc(C)c(S(=O)(=O)N(CC)CC)c3)c2c1	12	17	-2	95	94
COc1cc(C2C(C(=O)OC(C)C)=C(C)Nc3[nH]c(=O)[nH]c(=O)c32)ccc1O (stereo not given)	-4	-9	-16	61*[inhibitor]	70*[inhibitor]
Clc1ccc(-c2nnc3sc(Cc4cccs4)nn23)cc1	6	58*	17	111	105
CCc1nnc(NC(=O)CCC(=O)Nc2ccc(Cl)cc2)s1	0	1	13	108	108
O=C1Cc2ccccc2C(c2ccc(Br)cc2)N1 (stereo not given)	-7	-28	5	104	106
CCc1cc(=O)n2c([nH]c3ccccc32)c1C#N	-7	15	3	101	0.0*
Cc1c(NC(=O)c2cnc(Cl)c(Cl)c2)c(=O)n(-c2ccccc2)n1C	4	7	-19	50*[inhibitor]	46*[inhibitor]
Cc1ccc(-n2nnnc2-c2cccc(C)c2)cc1	10	-2	-4	97	94
O=C(CNC(=O)c1ccc(Br)o1)OCC(=O)c1cccc([N+](=O)[O-])c1	0	1	-2	98	97
Nc1cc(N2CCCC2)c(Cl)cc1[N+](=O)[O-]	-16	43*	-1	100	99
COc1ccc2c(C(=O)CN3CCN(c4ccccc4)CC3)c[nH]c2c1	-11	2	67*	107	33*
COc1ccc(C[C@H]2CN3C(=NC[C@@H]3Cc3ccccc3)N2C[C@H](C)NC(=O)CCC2CCCCC2)cc1	17	52*	7	109	92
c1ccc(-c2sc3ccccc3c2-c2ccc(OCCN3CCOCC3)cc2)cc1	31	24	nt	nt	nt
SMILES	UBC13 polyUb	Apaf1 inhib	MEKK2mut PB1 HTS	MEKK3 PB1 HTS	MEKK2 WT-MEK5
C=CCn1c(N)c(C(=O)OC(C)(C)C)c2nc3ccccc3nc21	1	67*	nt	nt	nt
O=C(c1ccccc1)N1CCN(CC(O)Cn2ccc3ccccc32)CC1 (stereo not given)	0	-22	23	118	119
COc1cccc2[nH]c3c(N4CCC(C)CC4)ncnc3c12	-4	-6	-7	90	104
COc1ccc(-c2nc(S(=O)(=O)c3ccccc3)c(NCCCN3CCOCC3)o2)cc1	5	3	nt	nt	nt
CN1CCN(CC(=O)Nc2nc3ccccc3s2)CC1	5	1	8	100	109
COc1cc(O)c(CCO)c2c1C(=O)C[C@@H](C)O2	-8	0	-16	87	-9.0*
CCOC(=O)C1=C(N)OC2=C(C(=O)CC(C)(C)C2)C1c1ccc(C)s1 (stereo not given)	0	10	0	110	105
COc1ccc(C(=O)CC(c2ccccc2)S(=O)(=O)c2ccc(C)cc2)cc1 (stereo not given)	-17	12	-2	97	100
CCOP(=O)(OCC)c1ccc2c(c1)C(=O)c1ccccc1CC2	12	9	nt	nt	nt
CCNC(=O)N(C)C[C@H]1N[C@@](C)(C(=O)OC)[C@H]2C(=O)N(Cc3ccccc3)C(=O)[C@@H]12	3	-5	nt	nt	nt
C=CCN1C(=O)/C(=C/C=C2/N(CC)c3ccc(S(=O)(=O)N(C)C)cc3N2CC)SC1=S	-357	17	-17	65	36*[inhibitor]
CCOC(=O)N1CCC(NC(=O)c2ccc3c(c2)sc2nc(-c4ccc(OC)cc4)cn23)CC1	9	44*	nt	nt	nt
S=C(Nc1cccc(Cl)c1)Nc1cccc2cnccc12	nt	nt	12	99	104
Cn1c(CNC(=O)c2ccco2)nnc1SCC(=O)N1CCN(c2ccccc2F)CC1	-6	11	-6	102	100
CC(=O)c1ccc(NC(=O)C(C)N2CCN(C/C=C/c3ccccc3)CC2)cc1 (stereo not given)	3	9	+	191*	120
O=C(NCc1nc2ccccc2[nH]1)C1=C[C@H](C2CCCCC2)C[C@H](OCCCCO)O1	4	20	2	103	103
CC(=O)c1cccc(NC(=S)Nc2cccc3ccccc23)c1	-31	81*	8	104	108
COc1cc(/C=N/n2cnnc2)ccc1OCCOc1ccccc1	-3	5	-6	91	93
C#CCOCCOCCOCCNc1nc(N2CCN(C(=O)CCCCCCCCCCNC(=O)Cn3cc(C[C@@H](C)O)nn3)CC2)nc(N2CCN(C(=O)CCCCCCCCCCNC(=O)[C@H](CCCCN)n3cc(C[C@@H](C)CC)nn3)CC2)n1	122*	71*	nt	nt	nt
CC(C)C(c1nnnn1C(C)(C)C)N1CCN(c2cccc(Cl)c2)CC1 (stereo not given)	-8	15	1	96	97
Cc1c(C)n(C)c2ccc(C(=O)NCCCN3CCN(c4ccccc4F)CC3)cc12	6	32	21	107	158*
CC(=O)Nc1cc(OC(C)=O)c2nonc2c1OC(C)=O	-39	98*	3	100	101
